# How the values were obtained:
# hEag1 channels [1] = target: T1, hEag1 channels (Homo sapiens, UniProt O95259); assay: Whole-cell patch-clamp of hEag1 currents in stably transfected HEK-293 cells; type: cell-based
# T1 sequence (O95259 1-989): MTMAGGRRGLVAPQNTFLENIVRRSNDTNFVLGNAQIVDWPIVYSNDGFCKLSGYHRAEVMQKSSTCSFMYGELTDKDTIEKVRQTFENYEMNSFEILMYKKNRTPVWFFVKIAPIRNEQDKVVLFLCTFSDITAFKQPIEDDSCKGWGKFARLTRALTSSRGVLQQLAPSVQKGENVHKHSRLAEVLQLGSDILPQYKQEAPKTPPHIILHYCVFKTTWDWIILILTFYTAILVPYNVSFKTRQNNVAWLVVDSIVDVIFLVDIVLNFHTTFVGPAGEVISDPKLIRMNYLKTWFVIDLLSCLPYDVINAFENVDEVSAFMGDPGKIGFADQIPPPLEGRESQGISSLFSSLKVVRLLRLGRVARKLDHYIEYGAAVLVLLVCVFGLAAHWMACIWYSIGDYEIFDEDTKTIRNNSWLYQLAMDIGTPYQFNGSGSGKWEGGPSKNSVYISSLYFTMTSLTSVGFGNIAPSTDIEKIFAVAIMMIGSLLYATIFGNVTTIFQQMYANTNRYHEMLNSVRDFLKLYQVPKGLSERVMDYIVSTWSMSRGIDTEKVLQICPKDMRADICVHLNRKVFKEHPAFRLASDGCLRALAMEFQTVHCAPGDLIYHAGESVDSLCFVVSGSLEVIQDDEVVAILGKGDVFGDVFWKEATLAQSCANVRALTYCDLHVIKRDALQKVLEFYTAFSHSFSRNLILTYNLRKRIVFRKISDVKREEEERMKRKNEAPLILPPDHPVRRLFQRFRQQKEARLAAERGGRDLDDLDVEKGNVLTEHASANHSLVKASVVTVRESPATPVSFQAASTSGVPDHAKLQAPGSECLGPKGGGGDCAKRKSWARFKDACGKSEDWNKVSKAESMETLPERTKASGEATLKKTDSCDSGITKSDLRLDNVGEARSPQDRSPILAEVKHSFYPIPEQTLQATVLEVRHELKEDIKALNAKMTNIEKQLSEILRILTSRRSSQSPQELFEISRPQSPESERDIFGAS
# hEag1 channels [2] = target: T1, hEag1 channels; assay: Inside-out patch recordings of hEag1 currents; type: cell-based; conditions: for rate of block: inside-out, 500 nM astemizole
# In short: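 Inside-out patches from hEag1-expressing cells at room temperature. Pipette: 145 NaCl, 5 KCl, 3 CaCl2, 1 MgCl2, 10 HEPES/NaOH pH 7.4. Successive 6-s pulses at 80 mV with drug applied for 2.5 s. Current ratios to preapplication traces were fitted with a single exponential to give the block time constant.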
# hEag1 channels [3] = target: T1, hEag1 channels; assay: Cell-attached patch recordings of hEag1 currents, drug in bath; type: cell-based; conditions: 140 mM external K+, 60 mV
# In short: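 hEag1-expressing cells grown 24–72 h on poly-L-lysine-coated coverslips; cell-attached patches at room temperature. Bath held 140 mM K+; pipette held control external solution (160 NaCl, 2.5 KCl, 2 CaCl2, 1 MgCl2, 10 HEPES, pH 7.4) without glucose. 1-s steps to 60 mV from −70 mV were recorded before, during and after washout of bath-applied drug.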
# hEag1 channels [4] = target: T1, hEag1 channels; assay: hEag1 channels expressed in Xenopus oocytes; type: cell-based
# cardiac IsK currents = conditions: concentrations up to 10 μM; ref Suessbrich et al., 1996; cited from earlier work
# [5] = system: IRK1 inward rectifier K^+ channels; conditions: concentrations up to 10 μM; ref Suessbrich et al., 1996; cited from earlier work
# Kv1.1 = conditions: concentrations up to 10 μM; ref Suessbrich et al., 1996; cited from earlier work
# [6] = system: Eag-like channels 2 (hELK2); conditions: ref Becchetti et al., 2002; cited from earlier work
# [7] = 10 μM imipramine or 1 μM astemizole
# [8] = 200 μM internal TEA, 80 mV, 10 μM imipramine or 1 μM astemizole
# [9] = control, 80 mV, 10 μM imipramine or 1 μM astemizole
# [10] = nonsaturating concentrations, 80 mV
smiles,measurement,setting,value
COc1ccc(CCN2CCC(Nc3nc4ccccc4n3Cc3ccc(F)cc3)CC2)cc1 [astemizole],Kd,hEag1 channels [1],109 nM
same,voltage dependence of block,hEag1 channels [1],insensitive to membrane potential
same,current blocked,"hEag1 channels [1]; 100 nM astemizole in the presence of 5 μM imipramine, 60 mV",38 ± 5%
same,current blocked,"hEag1 channels [1]; 100 nM astemizole, control external solution, 60 mV",66 ± 3%
same,k of exponential fit to τclose(V) (tail current deactivation),hEag1 channels [1]; [7],−0.025
same,τ(0) of exponential fit to τclose(V) (tail current deactivation),hEag1 channels [1]; [7],10.75 ms
same,τ∞ of exponential fit to τclose(V) (tail current deactivation),hEag1 channels [1]; [7],0.75 ms
same,effect on whole-cell current when added to the intracellular solution,hEag1 channels [1]; 25 μM in intracellular pH 6.4 solution (unpublished data),substantial block
same,reduction of potency in the presence of internal TEA,hEag1 channels [1]; 200 μM internal TEA,~50%
same,current blocked,hEag1 channels [1]; [8],42 ± 12%
same,τblock,hEag1 channels [1]; [8],1084 ± 158 ms
same,effect of external TEA on the block,hEag1 channels [1]; 7 mM external TEA,did not affect
same,IC50,"hEag1 channels [1]; IC50(V), voltage-independent line through IC50 data, test potentials 20–120 mV",120 nM
same,IC50,"hEag1 channels [1]; IC50, whole-cell, pHext//pHint 6.4//7.35",419 ± 68 nM
same,IC50,"hEag1 channels [1]; IC50, whole-cell, pHext//pHint 7.4//6.4",54 ± 12 nM
same,IC50,"hEag1 channels [1]; IC50, whole-cell, pHext//pHint 7.4//8.4",556 ± 69 nM
same,IC50,"hEag1 channels [1]; IC50, whole-cell, pHext//pHint 8.4//7.35",37 ± 7 nM
same,current blocked,hEag1 channels [1]; [9],87 ± 3%
same,τblock,hEag1 channels [1]; [9],317 ± 73 ms
same,slope of logIC50 versus difference between pHext and pHint,hEag1 channels [1]; linear fit,−0.53
same,slope of linear fit of τblock^−1 versus concentration,hEag1 channels [1]; [10],4 s^−1μM^−1
same,y intercept of linear fit of τblock^−1 versus concentration,hEag1 channels [1]; [10],0.4 µM
same,time constant of block washout,"hEag1 channels [1]; pHext 7.4, pHint 6.4",235 s
same,time course of block onset,"hEag1 channels [1]; pHext 7.4, pHint 6.4, 250 nM astemizole",60 s
same,time constant of block washout,"hEag1 channels [1]; pHext 7.4, pHint 8.4",25 s
same,time course of block onset,"hEag1 channels [1]; pHext 7.4, pHint 8.4, 5 μM astemizole",20 s
same,Hill coefficient of dose–response plot,"hEag1 channels [1]; whole-cell, 80 mV",1.32
same,Hill coefficient of fit to τblock versus concentration,"hEag1 channels [1]; whole-cell, 80 mV",1.32
same,time constant of current decay (τblock) at the IC50 concentration,"hEag1 channels [1]; whole-cell, 80 mV",~500 ms
same,"τblock, maximum of Hill fit","hEag1 channels [1]; whole-cell, 80 mV",1.33 s
same,"τblock, minimum of Hill fit","hEag1 channels [1]; whole-cell, 80 mV",0.024 s
same,time constant of block in inside-out patches,"hEag1 channels [2]; bath pH 6.0, pipette pH 7.4, 80 mV",387 ms
same,reversal of block on 2-s washout during the depolarization,hEag1 channels [2]; inside-out patches,did not recover
same,rate of block,hEag1 channels [2]; pHint 6.4,6.7 ± 2 s⁻¹
same,rate of block,hEag1 channels [2]; pHint 7.4,2.8 ± 0.2 s⁻¹
same,block of channels in cell-attached patches by bath application,hEag1 channels [3],blocked
same,IC50,hEag1 channels [4],~1500 nM
same,effect on current,cardiac IsK currents,no significant effects
same,effect on current,[5],no significant effects
same,effect on current,Kv1.1,no significant effects
same,sensitivity to astemizole,[6],not sensitive
